In brackets after ≈: the same amount, converted by molar mass. Activity calls are given as the source filed them. The calls are words filed in the database; no cut-off is given here.
Columns and labels:
[1] = system: Mycobacterium tuberculosis; experiment: Antimycobacterial activity against Mycobacterium tuberculosis mc2 6230 assessed as inhibition of bacterial growth measured after 7 days by broth dilution method; format: functional; conditions: mc2 6230, 168 h, time 7 day
Outline: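 Pantothenate auxotroph carrying empty pMV261. 2-fold serial dilutions, 37 °C, no agitation, 7 days. MIC99 is the lowest concentration with no turbidity change. DMSO vehicle control.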

[2] = system: Mycobacterium tuberculosis; experiment: Antimycobacterial activity against Mycobacterium tuberculosis mc2 6230 assessed as reduction in log10 CFU at 5 times of MIC measured after 3 days by time-killing kinetics assay; format: functional; conditions: time 3 day
Outline: (§1)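 Exposed to 1x, 5x or 20x MIC at 37 °C for up to 6 days. Serial dilutions plated on 7H10/OADC/pantothenate and colonies counted after 3 weeks. Mean of four independent experiments in technical triplicate, with SD. DMSO negative control.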

[3] = Cytotoxicity against human THP-1 cells assessed as reduction in cell viability measured after 24 hrs by resazurin staining based analysis; format: toxicity
Outline: (§2)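 THP-1 monocytes differentiated with 20 ng/mL PMA for 48 hrs at 1×10^5 cells/well. Compounds added by serial dilution from 100 µg/mL for 24 or 72 hrs at 37 °C and 5% CO₂. Resazurin 10% for 4 hrs, fluorescence at ex 540/em 590 nm. Mean of three independent experiments in triplicate. INH and RFB reference drugs.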

Mycobacterium marinum = experiment: Antimycobacterial activity against Mycobacterium marinum M strain assessed as inhibition of bacterial growth measured after 6 days by broth dilution method; format: functional; conditions: 144 h, time 6 day
Outline: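 MIC99 by 2-fold serial broth dilution in 7H9 with 10% OADC and 0.025% tyloxapol. Inoculum 5.10⁶ CFU/mL. Incubated without agitation at 30 °C, scored for no turbidity change after 6 days. DMSO vehicle control.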

[4] = system: Mycobacterium tuberculosis; experiment: Antimycobacterial activity against Mycobacterium tuberculosis mc2 6230 assessed as inhibition of bacterial growth at 1 ug/ml measured after 7 days by broth dilution method; format: functional, organism-based; conditions: dose 1.0 µg/ml, time 7.0 day
[5] = Cytotoxicity against human THP-1 cells assessed as reduction in cell viability measured after 72 hrs by resazurin staining based analysis; format: toxicity; outline: as §2
[6] = system: Mycobacteroides abscessus; experiment: Antimycobacterial activity against Mycobacterium abscessus CIP104536 smooth variant assessed as inhibition of bacterial growth measured after 4 days by broth dilution method; format: functional; conditions: CIP104536, 96 h, time 4 day
Outline: (§3)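 MIC99 by CLSI broth 2-fold serial dilution in CaMHB. Inoculum 5.10⁶ CFU/mL. Incubated at 30 °C and read by turbidity after 4 days. DMSO vehicle control, INH reference.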

[7] = system: Mycobacterium tuberculosis; experiment: Antimycobacterial activity against Mycobacterium tuberculosis mc2 6230 assessed as reduction in log10 CFU at 20 times of MIC measured after 6 days by time-killing kinetics assay; format: functional; conditions: time 6 day; outline: as §1
[8] = system: Mycobacterium tuberculosis; experiment: Antimycobacterial activity against Mycobacterium tuberculosis mc2 6230 assessed as reduction in log10 CFU at 1 time of MIC measured after 6 days by time-killing kinetics assay; format: functional, organism-based; conditions: time 6.0 day; outline: as §1
Vero = experiment: Cytotoxicity against African green monkey Vero cells assessed as reduction in cell viability measured after 24 hrs by resazurin staining based analysis; format: toxicity; conditions: chlorocebus sabaeus
Outline: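 Vero cells in RPMI 1640 with 10% FCS, 2×10^4 cells/well, adhered overnight at 37 °C and 5% CO₂. Compounds added at 100 to 0.78 µg/mL for 24 hrs. 10% resazurin added for 4 hrs, fluorescence read at ex 540/em 590 nm.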

[9] = system: Mycobacteroides abscessus; experiment: Antimycobacterial activity against Mycobacterium abscessus CIP104536 rough variant assessed as inhibition of bacterial growth measured after 4 days by broth dilution method; format: functional; conditions: CIP104536, 96 h, time 4 day; outline: as §3
[10] = Selectivity index, […] Mycobacterium abscessus CIP104536 rough variant to CC50 for cytotoxicity against human THP-1 cells; format: toxicity, cell-based; conditions: read-out: Selectivity Index
[11] = Selectivity index, […] Mycobacterium tuberculosis H37Rv to CC50 for cytotoxicity against human THP-1 cells; format: toxicity, cell-based; conditions: read-out: Selectivity Index
[12] = Selectivity index, […] Mycobacterium marinum M strain to CC50 for cytotoxicity against human THP-1 cells; format: toxicity, cell-based; conditions: read-out: Selectivity Index
[13] = Selectivity index, […] Mycobacterium abscessus CIP104536 smooth variant to CC50 for cytotoxicity against human THP-1 cells; format: toxicity, cell-based; conditions: read-out: Selectivity Index
[14] = system: Mycobacterium tuberculosis; experiment: Inhibition of mycolic acid biosynthesis in Mycobacterium tuberculosis mc2 6230 assessed as decrease in alpha-mycolic acid incubated for 15 mins followed by 14C-labeled acetate addition measured after 7 hrs by TLC analysis; format: functional, organism-based; conditions: time 435.0 min
[15] = system: Mycobacterium tuberculosis; experiment: Inhibition of mycolic acid biosynthesis in Mycobacterium tuberculosis mc2 6230 assessed as decrease in methoxy-mycolic acid incubated for 15 mins followed by 14C-labeled acetate addition measured after 7 hrs by TLC analysis; format: functional, organism-based; conditions: time 435.0 min
[16] = system: Mycobacterium tuberculosis; experiment: Inhibition of mycolic acid biosynthesis in Mycobacterium tuberculosis mc2 6230 assessed as decrease in keto-mycolic acid incubated for 15 mins followed by 14C-labeled acetate addition measured after 7 hrs by TLC analysis; format: functional, organism-based; conditions: time 435.0 min
[17] = system: Mycobacterium tuberculosis; experiment: Antimycobacterial activity against Mycobacterium tuberculosis H37Rv assessed as inhibition of bacterial growth; format: functional

**Q.** With `Clc1ccc2c(N3CCNCC3)ccnc2c1` as the compound, how does the MIC [1] read?
**A.** 92 µg/mL (≈ 371 µM)

**Q.** With `COc1cc(C=O)ccc1OCc1cn(-c2ccnc3cc(Cl)ccc23)nn1` as the compound, how does the MIC [1] read?
**A.** > 200 µg/mL

**Q.** For `O=C(N/N=C/c1ccccc1-n1cc(CN2CCN(c3ccnc4cc(Cl)ccc34)CC2)nn1)c1cccnc1`, which MIC [1] is on record?
**A.** > 200 µg/mL

**Q.** Which MIC [1] does the source give for `O=C(N/N=C/c1ccc(OCc2cn(CCCNc3ccnc4cc(Cl)ccc34)nn2)cc1)c1ccncc1` here?
**A.** 0.5 µg/mL (≈ 0.924 µM)

**Q.** What about the Activity [2] of the same compound?
**A.** 2 log10CFU/ml

**Q.** And the CC50 at 24 h [3]?
**A.** > 100 µg/mL

**Q.** And the MIC (Mycobacterium marinum)?
**A.** 50 µg/mL (≈ 92.4 µM)

**Q.** What about the Activity [4] of the same compound?
**A.** Active

**Q.** What about the CC50 at 72 h [5] of the same compound?
**A.** 67 µg/mL (≈ 124 µM)

**Q.** What about the MIC [6] of the same compound?
**A.** > 200 µg/mL

**Q.** What about the Activity [7] of the same compound?
**A.** ~3 log10CFU/ml

**Q.** What about the Activity [8] of the same compound?
**A.** Active

**Q.** And the Activity (Vero)?
**A.** Non-Toxic

**Q.** What about the MIC [9] of the same compound?
**A.** > 200 µg/mL

**Q.** For `O=Cc1ccc(OCc2cn(CCNc3ccnc4cc(Cl)ccc34)nn2)cc1`, which MIC [1] is on record?
**A.** > 200 µg/mL

**Q.** Which MIC [1] does the source give for `COc1cc(/C=N/NC(=O)c2ccncc2)ccc1OCc1cn(-c2ccnc3cc(Cl)ccc23)nn1` here?
**A.** 0.5 µg/mL (≈ 0.973 µM)

**Q.** What about the Activity [2] of the same compound?
**A.** 2 log10CFU/ml

**Q.** And the CC50 at 24 h [3]?
**A.** > 100 µg/mL

**Q.** What about the MIC (Mycobacterium marinum) of the same compound?
**A.** > 200 µg/mL

**Q.** What about the selectivity ratio [10] of the same compound?
**A.** > 200

**Q.** What about the Activity [4] of the same compound?
**A.** Active

**Q.** And the CC50 at 72 h [5]?
**A.** > 100 µg/mL

**Q.** And the selectivity ratio [11]?
**A.** > 200

**Q.** And the MIC [6]?
**A.** > 200 µg/mL

**Q.** What about the selectivity ratio [12] of the same compound?
**A.** > 200

**Q.** And the Activity [7]?
**A.** ~3 log10CFU/ml

**Q.** What about the Activity [8] of the same compound?
**A.** Active

**Q.** What about the MIC [9] of the same compound?
**A.** > 200 µg/mL

**Q.** What about the selectivity ratio [13] of the same compound?
**A.** > 200

**Q.** For `NNC(=O)c1ccncc1` [ISONIAZID], which MIC [1] is on record?
**A.** 0.05 µg/mL (≈ 0.365 µM)

**Q.** And the MIC (Mycobacterium marinum)?
**A.** 25 µg/mL (≈ 182 µM)

**Q.** What about the MIC [6] of the same compound?
**A.** > 200 µg/mL

**Q.** What about the inhibition [14] of the same compound?
**A.** Dose-Dependent Effect

**Q.** And the inhibition [15]?
**A.** Dose-Dependent Effect

**Q.** What about the inhibition [16] of the same compound?
**A.** Dose-Dependent Effect

**Q.** And the MIC [9]?
**A.** > 200 µg/mL

**Q.** For `CO[C@H]1/C=C/O[C@@]2(C)Oc3c(C)c(O)c4c(c3C2=O)C2=NC3(CCN(CC(C)C)CC3)NC2=C(NC(=O)/C(C)=C\C=C\[C@H](C)[C@H](O)[C@@H](C)[C@@H](O)[C@@H](C)[C@H](OC(C)=O)[C@@H]1C)C4=O` [RIFABUTIN], which CC50 at 24 h [3] is on record?
**A.** 60 µg/mL (≈ 70.8 µM)

**Q.** For `COc1cc(/C=N/NC(=O)c2cnccn2)ccc1OCc1cn(CCNc2ccnc3cc(Cl)ccc23)nn1`, which MIC [1] is on record?
**A.** > 200 µg/mL

**Q.** With `O=C(N/N=C/c1ccc(OCc2cn(CCCNc3ccnc4cc(Cl)ccc34)nn2)cc1)c1cnccn1` as the compound, how does the MIC [1] read?
**A.** > 200 µg/mL

**Q.** Which MIC [17] does the source give for `CC(C)c1ccc(-c2nc(CN3CCN(c4ccnc5cc(Cl)ccc45)CC3)no2)cc1` here?
**A.** 1.11 µM

**Q.** For `O=C(N/N=C/c1ccccc1)c1ccncc1` [N'-BENZYLIDENE ISONICOTINOHYDRAZIDE], which MIC [17] is on record?
**A.** 0.05 µg/mL

**Q.** With `COc1cc(/C=N/NC(=O)c2cccnc2)ccc1OCc1cn(CCCNc2ccnc3cc(Cl)ccc23)nn1` as the compound, how does the MIC [1] read?
**A.** > 200 µg/mL

**Q.** With `COc1cc(/C=N/NC(=O)c2ccncc2)ccc1OCc1cn(CCCNc2ccnc3cc(Cl)ccc23)nn1` as the compound, how does the MIC [1] read?
**A.** 0.25 µg/mL (≈ 0.438 µM)

**Q.** What about the Activity [2] of the same compound?
**A.** 2 log10CFU/ml

**Q.** And the CC50 at 24 h [3]?
**A.** > 100 µg/mL

**Q.** And the MIC (Mycobacterium marinum)?
**A.** 100 µg/mL (≈ 175 µM)

**Q.** And the selectivity ratio [10]?
**A.** > 200

**Q.** And the Activity [4]?
**A.** Active

**Q.** And the CC50 at 72 h [5]?
**A.** > 100 µg/mL

**Q.** What about the selectivity ratio [11] of the same compound?
**A.** > 200

**Q.** And the MIC [6]?
**A.** > 200 µg/mL

**Q.** And the selectivity ratio [12]?
**A.** > 200

**Q.** And the Activity [7]?
**A.** ~3 log10CFU/ml

**Q.** And the Activity [8]?
**A.** Active

**Q.** What about the Activity (Vero) of the same compound?
**A.** Non-Toxic

**Q.** And the MIC [9]?
**A.** > 200 µg/mL

**Q.** What about the selectivity ratio [13] of the same compound?
**A.** > 200

**Q.** Which MIC [1] does the source give for `COc1cc(/C=N/NC(=O)c2cccnc2)ccc1OCc1cn(-c2ccnc3cc(Cl)ccc23)nn1` here?
**A.** > 200 µg/mL

**Q.** With `COc1cc(/C=N/NC(=O)c2cnccn2)ccc1OCc1cn(CCCNc2ccnc3cc(Cl)ccc23)nn1` as the compound, how does the MIC [1] read?
**A.** > 200 µg/mL

From ChEMBL document CHEMBL5346861, “Designing quinoline-isoniazid hybrids as potent anti-tubercular agents inhibiting mycolic acid biosynthesis” (Eur J Med Chem, 2022)
